High-throughput results (PubChem BioAssay)
The list is not random: actives were taken first. Their share in the collection is about 3.3%.
HEK293 NFkB inh = inhibitors of PMA/ionomycin-induced NF-kB reporter, primary screen, antigen receptor NF-kB inhibitor project, cell-based, HEK-293 luciferase reporter, luminescence; HEK-293 NF-kB luciferase reporter; inhibition, % at 3 µM; 0.21% of 62,000 active;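 active = inhibition above the mean of all tested compounds plus 3 SD, cut at about 40% in these data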;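 note: 0% = stimulated DMSO wells and 100% = 10 µM reference inhibitor 5653914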
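Material: HEK-293 cells with stable firefly luciferase reporter driven by four HIV NF-kB elements / Also added: PMA plus ionomycin mix as NF-kB-activating stimulus / Compound dosing: 3 µM once, 0.30% DMSO / Times: 1 h pretreatment, 16 h stimulation, 37 °C / Signal: luminescence / Evaluation: per-plate % inhibition versus controls / Benchmarks: DMSO and 10 µM reference inhibitor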
5-HT1A blocker = human 5-HT1a receptor antagonists, primary screen, cell-based, CHO, Ga15 NFAT-bla reporter; 5-hydroxytryptamine receptor 1A (Homo sapiens), P08908; CHO 5-HT1a Ga15 NFAT-bla reporter, antagonist mode; inhibition, % at 10 µM; 0.68% of 62,000 active; AID 612, 2007;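 active = inhibition above the mean of all tested compounds plus 3 SD, cut at about 43% in these data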;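 note: receptor stimulated by 5-CT agonist at 100 nM near EC80; beta-lactamase reporter measured by ratiometric fluorescence of a cleavable substrate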
Target sequence (P08908 whole entry, looked up): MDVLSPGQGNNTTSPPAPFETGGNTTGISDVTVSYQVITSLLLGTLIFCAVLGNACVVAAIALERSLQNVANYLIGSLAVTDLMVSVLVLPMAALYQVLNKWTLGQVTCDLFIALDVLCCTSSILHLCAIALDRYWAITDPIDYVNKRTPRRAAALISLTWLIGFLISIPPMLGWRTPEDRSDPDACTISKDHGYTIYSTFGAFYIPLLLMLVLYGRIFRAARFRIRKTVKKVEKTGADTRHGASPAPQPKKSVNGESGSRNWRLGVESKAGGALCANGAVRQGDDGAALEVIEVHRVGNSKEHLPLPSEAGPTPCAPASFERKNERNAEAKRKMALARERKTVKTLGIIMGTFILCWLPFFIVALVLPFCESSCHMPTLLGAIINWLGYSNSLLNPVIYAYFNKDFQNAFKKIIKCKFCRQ
HTR1A agonist = human 5-HT1a receptor agonists, primary screen, cell-based, CHO, Ga15 NFAT-bla reporter; 0.56% of 65,000 active; CHO 5-HT1a Ga15 NFAT-bla reporter, FRET ratio; 0% basal, 100% maximal reference agonist; activation, % at 10 µM; 5-hydroxytryptamine receptor 1A (Homo sapiens), P08908;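 active = activation above the screen-wide mean activation plus 3 SD, cut at about 19% in these data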;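 note: 0% = DMSO wells and 100% = 5-CT at EC100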
Jurkat viability = cytotoxicity toward Jurkat T cells, primary screen, cytotoxicity control, cell-based, Jurkat E6.1, 60K MLSMR library. Jurkat E6.1 viability, ATP luminescence, 48 h. inhibition, % at 4 µM. 1.2% of 56,000 active. AID 463, 2006;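 active = inhibition above the mean inhibition of all tested compounds plus 3 SD, cut at about 28% in these data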
5HT1E ag = 5-HT1E receptor agonists, primary screen, cell-based, HTS; 5-hydroxytryptamine receptor 1E (Homo sapiens), P28566; CHO 5-HT1E Ga15 NFAT-bla reporter, FRET; 0% DMSO wells, 100% control agonist wells; activation, % at 6 µM; 0.69% of 65,000 active; AID 574, 2007;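 active = activation above a set limit, the screen-wide mean activation plus 3 SD, cut at about 8.5% in these data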;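 note: 100% = positive control agonist at 1 µM giving full maximal response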
5HT1E antag = 5-HT1E receptor antagonists, primary screen, cell-based, HTS | 5-hydroxytryptamine receptor 1E (Homo sapiens), P28566 | CHO 5-HT1E Ga15 NFAT-bla reporter, FRET, antagonist | inhibition, % at 6 µM | 0.99% of 65,000 active | AID 571, 2007;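 active = inhibition above a set limit, the mean inhibition across every tested compound plus 3 SD, cut at about 29% in these data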;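 note: signal is the 460 over 535 nm emission ratio of beta-lactamase substrate; 0% = agonist plus DMSO wells and 100% = wells without agonist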
* = called active by the depositor; · = not tested or not shown.

SMILES	HEK293 NFkB inh	5-HT1A blocker	HTR1A agonist	Jurkat viability	5HT1E ag	5HT1E antag
O=C(Nc1ccc2oc(-c3cccnc3)nc2c1)c1cccnc1	8	0	-3	-4	1	5
Fc1ccccc1COc1cccc(/C=N/n2cnnc2)c1	7	0	-4	4	-2	-4
CCOC(=O)Cc1c(C)c2ccc(N(CC)CC)cc2oc1=O	1	-27	25*	-8	7	-2
c1cncc(-c2nc3c4ccccc4nc(N4CCC(N5CCCCC5)CC4)n3n2)c1	8	-13	-1	1	-1	-8
Cc1nc(N2CCN(Cc3nc4ccccc4[nH]3)CC2)c2oc3ccccc3c2n1	0	11	3	·	28*	31*
COc1cccc(-c2nnc3n2N=C(C(C)(C)C)CS3)c1	50*	76*	-1	·	-1	51*
COc1ccccc1OCC(O)Cn1c(=N)n(Cc2ccccc2)c2ccccc21 (stereo not drawn)	1	42	-2	·	0	-14
COc1cccc(C(c2sc3nc(C)nn3c2O)N2CCc3ccccc3C2)c1 (stereo not drawn)	9	3	0	-4	0	-3
CCN(CC)CC(=O)Nc1ccc(-c2nc3cc(NC(=O)CN(CC)CC)ccc3o2)cc1	9	-6	3	7	0	1
COc1ccc(-c2cc3nc4n(c(=O)c3s2)CCOC4)cc1	·	·	-2	·	3	-4
Cc1ccc(-c2csc3ncnc(-n4nc(C)cc4N)c23)cc1	11	-4	-1	4	8.7*	-8
CC(C)OC(=O)CSc1nnc(-c2cccnc2)n1N	12	10	0	0	-1	29*
CCCc1ccc(Oc2c(-c3ccc(O)c(C)c3O)n[nH]c2C)cc1	3	56*	-3	13	-1	0
CCOC(=O)NC1(Nc2ccc(Cl)cn2)Oc2ccccc2O1	18	13	-2	33*	0	7
Cc1ccc(OCC(=O)Nc2ccc(N3CCOCC3)cc2)cc1	16	-8	-3	5	3	5
Clc1ccc(Cn2ncc3c(NCc4ccco4)ncnc32)c(Cl)c1	18	32	-1	82*	0	39*
COc1ccc(NC(=O)c2cnc3ccccn3c2=O)c(OC)c1	-23	-8	0	2	1	7
Cc1c(-c2ccc(F)cc2)nc(N)c(C#N)c1-c1ccco1	14	-22	4	-4	0	29*
CCOC(=O)Nc1ccc2c(c1)N(C(=O)CCN(C)C)c1ccccc1S2	5	46*	-1	7	1	19
Cc1nc(CN2CCN(C(=O)c3ccc(Br)cc3)CC2)cs1	3	4	-1	-3	-1	-2
Cc1noc(C)c1CSc1nc2ccccc2[nH]1	16	-2	67*	11	-1	14
Cc1ccccc1CS(=O)(=O)CCC(=O)N1CCN(c2ccc(N3CCOCC3)nn2)CC1	10	0	1	·	-1	0
Cc1cccc(N2C(N)=C(C#N)C(C#N)(C#N)C2c2ccccc2)c1 (stereo not drawn)	2	6	-1	4	1	42*
COc1ccc(S(=O)(=O)Cc2ccc(C(=O)N3CCN(c4cccc(C)c4)C(C)C3)o2)cc1 (stereo not drawn)	9	15	2	90*	1	19
Cc1c(Cc2ccccc2)c(=O)oc2c(CN(C)C)c(O)c(Cl)cc12	10	-44	20*	0	8	-9
SMILES	HEK293 NFkB inh	5-HT1A blocker	HTR1A agonist	Jurkat viability	5HT1E ag	5HT1E antag
CCOC(=O)c1ccc(NC(=O)Cn2cccc2)cc1	13	7	-2	0	26*	-2
N#C/C(=C(/O)COC(=O)c1ccc2c(c1)OCCO2)c1nc2ccccc2[nH]1	9	0	-3	1	1	5
O=S(=O)(NCC(c1cccnc1)N1CCN(c2ccccc2)CC1)c1cc(F)ccc1F (stereo not drawn)	16	-8	1	·	1	9
Cc1ccc(-c2nc(CN(C)C)cc(CN(C)C)c2O)cc1	-2	2	-1	1	-2	-1
COc1ccc(Cl)cc1NC(=O)COc1cccc(-n2cnnn2)c1	12	-8	1	7	35*	-3
C=C(C)c1nc(N)nc(N)n1	-3	12	32*	5	0	2
CC(C)c1ccccc1NC(=O)c1cccnc1	12	2	-1	1	0	-7
O=C(NCc1ccco1)c1cc2ccc(O)cc2oc1=O	12	-237	189*	8	38*	-57
Cc1cc(C)c(NC(=O)c2cc3c(nc4sccn43)s2)c(C)c1	4	23	0	-6	0	29*
O=C(NCCc1c[nH]c2ccccc12)c1ccc(S(=O)(=O)NCc2ccco2)cc1	19	7	1	·	13*	10
CCOC(=O)C1=C(C)OC(N)=C(C#N)C1c1c(C)nn(-c2ccccc2)c1Cl (stereo not drawn)	18	1	-3	·	-1	7
CCOC(=O)C(O)(CCC(O)(C(=O)OCC)C(=O)OCC)C(=O)OCC	7	4	-1	1	-2	-21
CCc1nc(SCC(=O)Nc2ccc3c(c2)OCCO3)c2oc3ccccc3c2n1	23	5	-2	6	0	23
CCNc1nc(NC(C)C)nc(N(C#N)Cc2ccccc2)n1	-1	-18	2	3	1	20
COc1cccc(C(=O)Nc2nc(-c3ccc(S(=O)(=O)N4CCOCC4)cc3)cs2)c1	26	-8	1	24	1	4
COc1ccc(CCN2CC(C#N)=C3c4cc(OC)c(OC)cc4CCN3C2)cc1OC	6	11	2	4	2	38*
CCCCc1nc(SCC(=O)Nc2ccc(S(N)(=O)=O)cc2)n[nH]1	9	-5	-1	1	14*	0
Cc1ccc(NC(=O)CCNS(=O)(=O)c2ccc3c(c2)oc(=O)n3C)cc1	10	-11	-1	-3	32*	-8
O=S(=O)(Nc1cccc2ccccc12)N1CCCC1	15	3	0	0	0	-1
Cc1cc(/C=N/n2cnnc2)c(C)n1-c1ccc(OCc2ccccc2F)cc1	-1	36	-3	12	0	29*
CCn1cnc2sc(C(=O)N(Cc3ccc(N(C)C)cc3)Cc3ccco3)c(C)c2c1=O	13	-6	2	15	0	40*
CC1CCCC(C)N1CCNC(=O)CCn1nc(-c2ccccc2)ccc1=O (stereo not drawn)	2	3	-2	-3	1	0
